Test results taken from ChEMBL document CHEMBL2057153, “Bisdionin C-a rationally designed, submicromolar inhibitor of family 18 chitinases” (ACS Med Chem Lett, 2011).

Experiments:
Endochitinase B1 = Endochitinase B1 (Aspergillus fumigatus, UniProt Q873X9); assay: Inhibition of Aspergillus fumigatus ChitinaseB1 expressed in Escherichia coli using 4-methyumbelliferyl-beta-B-N,N'-diacetylchitobiose after 10 mins
Method in brief: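 Recombinant AfChiB1, expressed and purified as reported earlier, assayed with fluorogenic 4MU-GlcNAc2 substrate. IC50 obtained from triplicate measurements at each inhibitor concentration.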

[1] = target: Acidic mammalian chitinase (Mus musculus, UniProt Q91XA9); assay: Inhibition of AMCase in BALB/c mouse lung homogenate using 4-methyumbelliferyl-beta-B-N,N'-diacetylchitobiose after 10 mins
Method in brief: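 AMCase activity taken from lung homogenate of female BALB/C mice; 100 mg lung lobe tissue homogenized in HBSS. Substrate 4MU-GlcNAc2, fluorogenic 4-methylumbelliferone release. IC50 from triplicate measurements at each inhibitor concentration.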

Endochitinase A1 = target: T1, Endochitinase A1 (Aspergillus fumigatus, UniProt Q873Y0); assay: Inhibition of Aspergillus fumigatus chitinaseA1 using 4-methyumbelliferyl-beta-B-N,N'-triacetylchitotriose as substrate after 10 mins
T1 sequence (Q873Y0 whole entry): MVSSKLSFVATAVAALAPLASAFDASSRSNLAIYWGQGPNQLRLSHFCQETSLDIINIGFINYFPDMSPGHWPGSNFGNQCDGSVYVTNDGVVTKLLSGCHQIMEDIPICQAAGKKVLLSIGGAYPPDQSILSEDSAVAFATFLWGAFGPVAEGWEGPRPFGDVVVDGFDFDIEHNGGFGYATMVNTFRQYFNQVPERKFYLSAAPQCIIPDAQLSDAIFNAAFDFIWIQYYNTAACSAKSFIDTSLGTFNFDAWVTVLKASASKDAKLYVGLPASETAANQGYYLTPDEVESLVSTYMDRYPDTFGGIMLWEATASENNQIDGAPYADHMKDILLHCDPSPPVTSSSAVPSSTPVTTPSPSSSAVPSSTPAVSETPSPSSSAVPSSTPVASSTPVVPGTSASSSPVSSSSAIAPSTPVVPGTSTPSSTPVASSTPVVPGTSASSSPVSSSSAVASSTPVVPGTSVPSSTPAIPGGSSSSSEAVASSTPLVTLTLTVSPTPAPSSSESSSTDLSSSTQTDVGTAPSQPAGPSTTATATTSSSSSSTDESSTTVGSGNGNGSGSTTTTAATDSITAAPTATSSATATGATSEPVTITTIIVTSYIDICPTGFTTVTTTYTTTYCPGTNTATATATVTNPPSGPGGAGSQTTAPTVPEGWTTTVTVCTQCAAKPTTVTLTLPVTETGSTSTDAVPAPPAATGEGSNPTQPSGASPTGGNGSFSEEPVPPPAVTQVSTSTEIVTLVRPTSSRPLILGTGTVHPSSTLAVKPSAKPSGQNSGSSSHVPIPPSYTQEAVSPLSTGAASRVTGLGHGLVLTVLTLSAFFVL
Method in brief: (§1)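 Enzymes (AfChiA1; human chitotriosidase) expressed and purified as reported earlier, assayed with fluorogenic 4MU-GlcNAc3 substrate. IC50 from triplicate measurements at each inhibitor concentration.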

[2] = Inhibition of human chitotriosidase using 4-methyumbelliferyl-beta-B-N,N'-triacetylchitotriose as substrate after 10 mins; method in brief: as §1

Chain of Acidic mammalian chitinase (Q91XA9 whole entry): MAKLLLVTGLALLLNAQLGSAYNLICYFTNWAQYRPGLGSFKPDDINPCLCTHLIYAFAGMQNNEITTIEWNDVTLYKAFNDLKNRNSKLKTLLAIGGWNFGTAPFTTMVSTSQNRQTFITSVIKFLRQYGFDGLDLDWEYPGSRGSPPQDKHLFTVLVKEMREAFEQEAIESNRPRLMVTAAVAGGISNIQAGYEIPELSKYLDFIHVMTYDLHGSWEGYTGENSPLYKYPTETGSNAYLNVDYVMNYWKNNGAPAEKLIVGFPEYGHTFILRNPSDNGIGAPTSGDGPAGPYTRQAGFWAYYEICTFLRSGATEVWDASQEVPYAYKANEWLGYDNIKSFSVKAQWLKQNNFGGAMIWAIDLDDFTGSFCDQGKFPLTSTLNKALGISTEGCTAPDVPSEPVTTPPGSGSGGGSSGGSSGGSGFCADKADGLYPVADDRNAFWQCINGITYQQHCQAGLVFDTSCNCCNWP

Compound	IC50 (Endochitinase B1)	IC50 [1]	IC50 (Endochitinase A1)	IC50 [2]
Cn1cnc2c1c(=O)n(CCn1c(=O)c3c(ncn3C)n(C)c1=O)c(=O)n2C [BISDIONIN B]	4.8 µM	90 µM	> 1000 µM	110 µM
Cn1cnc2c1c(=O)n(CCCn1c(=O)c3c(ncn3C)n(C)c1=O)c(=O)n2C [BISDIONIN C]	0.2 µM	3.4 µM	> 1000 µM	8.3 µM
Cn1cnc2c1c(=O)n(CCCCn1c(=O)c3c(ncn3C)n(C)c1=O)c(=O)n2C [BISDIONIN D]	9 µM		> 1000 µM	91 µM
Cn1cnc2c1c(=O)n(CCCCCn1c(=O)c3c(ncn3C)n(C)c1=O)c(=O)n2C [BISDIONIN E]	5.7 µM		820 µM	260 µM
